# NR2E3 ag-1: agonists of human nuclear receptor NR2E3; Q9Y5X4; inhibition of corepressor binding, % at 4.78 µM; GST-NR2E3/biotin-RetCOR TR-FRET, 1536-well; actives 0.12% (n = 320,000);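 active means percent inhibition above the cutoff of mean plus 3 SD of all tested compounds, set per screening campaign, cut at about 20% in these data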;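 further: 0% = DMSO wells and 100% = biotin wells as full block of FRET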
# Target sequence (Q9Y5X4 whole entry, looked up): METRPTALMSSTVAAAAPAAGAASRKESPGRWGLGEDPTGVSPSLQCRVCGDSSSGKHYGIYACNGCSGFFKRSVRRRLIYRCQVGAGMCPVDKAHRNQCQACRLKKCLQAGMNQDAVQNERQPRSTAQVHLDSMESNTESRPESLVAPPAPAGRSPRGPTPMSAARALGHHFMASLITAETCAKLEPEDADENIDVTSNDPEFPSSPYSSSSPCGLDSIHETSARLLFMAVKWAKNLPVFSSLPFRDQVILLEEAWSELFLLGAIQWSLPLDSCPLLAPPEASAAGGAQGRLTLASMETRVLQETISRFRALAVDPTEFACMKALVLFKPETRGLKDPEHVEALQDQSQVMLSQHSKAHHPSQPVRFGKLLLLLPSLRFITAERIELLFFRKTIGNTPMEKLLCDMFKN
#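 Material: NR2E3–RetCOR corepressor complex | Quantity: 1.35 nM GST-tagged NR2E3 final | Schedule: 5 h at 4 °C | Replication: Singlicate compound wells | Reagent: RetCOR corepressor, biotinylated, 7 nM | Controls: Biotin wells as high control, 0.6% DMSO wells as low control | Signal: TR-FRET, Eu(K)-anti-GST donor, streptavidin-D2 acceptor, ex 340, em 617/671 nm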
# PG9 binder: small molecules binding HIV-1 gp120 antibody PG9 | TR-FRET gp120-PG9 antibody binding | inhibition, % at 6.7 µM | actives 0.43% (n = 360,000) | AID 624416; in the data active means inhibition above about 8.5%
# NR2E3 ag-2: agonists of human NR2E3 nuclear receptor | Q9Y5X4 | CHO-S Gal4-NCOR/VP16-NR2E3 two-hybrid, luciferase | inhibition of corepressor binding, % at 3.98 µM | actives 0.35% (n = 360,000) | AID 602229;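 active means inhibition above the mean of all tested compounds plus 3 SD, cut at about 70% in these data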;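 further: 0% = DMSO with NR2E3 transfected cells and 100% = cells lacking NR2E3 construct; higher means lower luciferase signal from less NR2E3 corepressor binding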
# NR1D1 modulator: Rev-erb alpha (human) modulation; P20393; Rev-erbα–FITC-DNA binding, fluorescence polarization, 90 min; activity, % at 10 µM; actives 0.79% (n = 370,000); AID 1259318;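 active means activity above about 14%, limit read from the data; passing the limit was not always enough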;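 further: 0% = DMSO wells with 35 nM protein and 100% = DMSO wells with 750 nM protein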
# GalR3 antagonist: blocks the human galanin receptor 3. inhibition, % at 3 µM. actives 0.44% (n = 360,000). HEK293 GalR3-CNG cAMP membrane potential fluorescence; galR3 body fused to GalR1 C-terminus;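 active means inhibition above the screen-wide average plus 3 SD, cut at about 13% in these data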;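 further: forskolin and galanin both at EC90 stimulate the cells; cAMP rise reported by CNG channel membrane potential dye signal; 0% = forskolin plus galanin with DMSO and 100% = forskolin alone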
# Rev-erbA confirm: confirmation of modulators of human Rev-erb alpha DNA binding. shares compounds with NR1D1 modulator. actives 61% (n = 3,000). AID 1259319. activation, % at 25 µM. Rev-erb alpha FITC-DNA binding, fluorescence polarization, 90 min;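 active means activation at or above a set limit, or at least 3 SD above the negative control mean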;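 further: 0% = 35 nM protein with DMSO and 100% = 750 nM protein high control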
# RORg DNA counter: RORgamma DNA-binding activity, dose-response counter-screen; shares compounds with NR1D1 modulator; IC50, µM; purified RORgamma protein-FITC-DNA binding, fluorescence polarization; actives 8% (n = 910);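 active means Compounds whose fitted half-maximal concentration for disrupting protein-DNA binding is below 10 micromolar; the record names Rev-erb in its text, so the target is in doubt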
# Active calls of the source: *; i = inactive; · = no result shown. In the library only some 1.8% were active in any assay of this set; here they are far more common.
SMILES,NR2E3 ag-1,PG9 binder,NR2E3 ag-2,NR1D1 modulator,GalR3 antagonist,Rev-erbA confirm,others
C[C@]12CCC(=O)C=C1C=CC1C2CC[C@@]2(C)C1CC[C@@]2(O)CCC(=O)O (some centres undefined),·,·,·,0,·,·,
O=C(O)c1ccccc1-c1c2cc(Br)c(=O)cc-2oc2[c]([Hg])c(O)c(Br)cc12,·,·,·,118*,·,79*,
CCCCCn1c(=O)c(C(=O)Nc2ccccc2Cl)c(O)c2ccccc21,0,-1,-20,76*,0,33*,RORg DNA counter=i
O=c1[nH]c(=O)n(Cc2ccc(F)cc2)c(O)c1C=Nc1ccc(Cl)cc1,3,1,-5,125*,-5,9,
CN1C(=O)C(=Cc2ccc(N3CCCCC3)o2)C(=O)N(C)C1=S,-4,-4,-51,40*,-4,47*,RORg DNA counter=>40
O=C1C=C2C=C[C@@H]3C[C@@]2(O1)[C@H]1CCCCN31,·,·,·,6,·,·,
CCOc1ccc2nc(N=Nc3c(O)[nH]c(=S)[nH]c3=O)sc2c1,-1,-5,-31,25*,-3,36*,RORg DNA counter=i
O=C(CN1C(=O)[C@@H](Cc2c[nH]c3ccccc23)N=C(c2ccccc2)c2ccccc21)NC1CCCCC1,·,·,·,0,·,·,
Cc1c(N=Nc2c(O)[nH]c(=S)[nH]c2=O)c(=O)n(-c2ccccc2)n1C,-4,-9,-14,1,-13,·,
CN1c2ccc(Br)cc2[C@H]2NCC[C@H]2[C@H]1CO,·,·,·,-1,·,·,
O=C(CNC(=O)OCc1ccccc1)NC(Cc1ccccc1)P(=O)(Oc1ccccc1)Oc1ccccc1 (centres undefined),·,·,·,2,·,·,
O=[N+]([O-])c1ccc(NC2CCCC2)c2ccncc12,2,·,8,·,·,·,
O=C1NC(=O)C(=Cc2ccc(N3CCOCC3)o2)C(=O)N1,-7,-6,-10,30*,-5,28*,
CCOc1ccc2nc(N=Nc3c(O)[nH]c(=O)[nH]c3=O)sc2c1,-2,-7,-1,25*,-3,16,
COc1cc2c(cc1OC)[C@@]13CCN4CC5=CCOC6CC(=O)N2C1[C@H]6[C@H]5C[C@H]43 (some centres undefined),·,·,·,10,·,·,
O=C(NCCN1CCC2(CC1)C(=O)NCN2c1ccccc1)c1ccc(OC(F)(F)F)cc1,·,-1,·,3,-3,·,
CCOc1ccc(N=Cc2c(O)n(Cc3ccccc3)c(=S)[nH]c2=O)cc1,1,1,12,41*,2,10,
CCOC(=O)[C@]12Cc3cc(OC)ccc3[C@H]1N(C1CCCCC1)C(=O)c1cc(OC)ccc12,·,0,-13,4,-3,·,
CC(=O)C1CCC2(O)C3CCC4=CC(=O)CCC4(C)C3CCC12C (centres undefined),·,-1,-34,-6,-5,·,
COc1cc2c(cc1OC)-c1c3c(cc4c1[C@@H](C2)N(C)CC4)OCO3,-1,-8,-55,15*,1,-3,
Cc1cc(C)cc(N2C(=O)/C(=C\c3ccc(N4CCN(C)CC4)o3)C(=O)NC2=S)c1,-1,-6,-4,17*,-3,11,
CCN(CC)c1ccc(C=C2C(=O)N(C)C(=S)N(C)C2=O)o1,-2,-3,-1,35*,2,15,
O=[N+]([O-])c1ccc(N2CCCC2)c2ccncc12,-1,-7,-6,36*,-7,35*,RORg DNA counter=>40
O=C(NCCN1CCC2(CC1)C(=O)NCN2c1ccccc1)C(c1ccccc1)c1ccccc1,·,-1,·,-3,-7,·,
Cc1ccc(/C=C2\C(=O)NC(=S)N(c3ccc(F)cc3)C2=O)o1,·,2,3,1,-8,·,
SMILES,NR2E3 ag-1,PG9 binder,NR2E3 ag-2,NR1D1 modulator,GalR3 antagonist,Rev-erbA confirm,others
CC(C)NC1(c2ccccc2)CCCCC1,·,-1,·,0,-4,·,
O=C1CC2OCC=C3CN4CC[C@]56c7ccccc7N1C5[C@H]2[C@H]3CC46 (some centres undefined),·,·,·,-4,·,·,
CN(C)c1ccc(/C=C/C=C/c2sc3ccccc3[n+]2C)cc1,-13,-126,20,-6,6,·,
CCOC(=O)C1CCCN(c2ccc([N+](=O)[O-])c3nonc23)C1 (centres undefined),·,-1,8,57*,-6,57*,RORg DNA counter=2.5*
CN1C(=O)[C@@]23C[C@]4(c5c[nH]c6ccccc56)c5ccccc5N(S(=O)(=O)c5ccccc5)[C@@H]4N2C(=O)[C@@H]1SS3,·,·,·,-1,·,·,
c1cncc(-c2ccc3n2Cc2cnnn2-c2ccccc2-3)c1,·,·,·,0,·,·,
CCN(CC)c1ccc(/C=C2\C(=O)NC(=S)N(C)C2=O)o1,-4,-10,-115,57*,1,62*,RORg DNA counter=>40
CC(C)CCn1c(=O)c(C(=O)Nc2ccccc2S(N)(=O)=O)c(O)c2ccccc21,-1,8,-31,29*,-1,21*,
Nc1c2c(nc3ccccc13)CCN(Cc1ccccc1)C2,-1,-1,-23,32*,-9,34*,RORg DNA counter=>40

# High-throughput results deposited in PubChem by several laboratories.
